Results pooled from the literature.
TYMS: Thymidylate synthase (TYMS, Homo sapiens, UniProt P04818)
PDGFRB: Platelet-derived growth factor receptor beta (PDGFRB, Homo sapiens, UniProt P09619)
DHODH: Dihydroorotate dehydrogenase (quinone), mitochondrial (DHODH, Homo sapiens, UniProt Q02127)
PSMB8: Proteasome subunit beta type-8 (PSMB8, Homo sapiens, UniProt P28062)
PTGS2: Prostaglandin G/H synthase 2 (PTGS2, Homo sapiens, UniProt P35354)
EPHA7: Ephrin type-A receptor 7 (EPHA7, Homo sapiens, UniProt Q15375)

Compound | target | effect on | action | method | time | setting | IC50
CCOC(=O)C1CCN(C(=O)c2ccc(N(C)Cc3cnc4nc(N)nc(N)c4n3)cc2)CC1 | TYMS | enzyme activity | inhibitor | – | – | – | 74 µM
Cc1cnc(-c2ccc(-c3ccc(NC(=O)Nc4c(F)cc(F)cc4F)cc3F)c3c2C(=O)NC3)[nH]1 | PDGFRB | enzyme activity | inhibitor | – | – | – | 0.0104 µM
CCOc1ccc2c(-c3cc(C)nc(Nc4cc(OC)cc(C(F)(F)F)c4)n3)cnn2n1 | Dual specificity tyrosine-phosphorylation-regulated kinase 3 (DYRK3, Homo sapiens, UniProt O43781) | enzyme activity | inhibitor | – | – | – | > 10 µM
Cc1nc(Nc2ccc(S(F)(F)(F)(F)F)cc2)c2c(C)noc2n1 | DHODH | enzyme activity | inhibitor | absorbance | – | – | > 50 µM
Oc1ccc(Cl)cc1Nc1nc(NCC2CCCO2)c2ccccc2n1 (centres unmarked) | Lysosomal acid glucosylceramidase (GBA1, Homo sapiens, UniProt P04062, R534H) | enzyme activity | inhibitor | – | – | – | 19 µM
CC(C)C[C@H](NC(=O)[C@H](CC(C)C)NC(=O)[C@H](Cc1ccccc1)NC(=O)CN=[N+]=[N-])C(=O)N[C@H](/C=C/S(C)(=O)=O)Cc1ccc(CN)cc1 | PSMB8 | enzyme activity | inhibitor | – | – | lysate | 1.3 µM
Cc1cccn2c(Nc3ccc(Cl)cc3)c(-c3ccc(S(C)(=O)=O)cc3)nc12 | PTGS2 | enzyme activity | inhibitor | – | – | – | 0.14 µM
O=C1N[C@H]2n3c(cc(Br)c3Br)C(=O)N3CCC[C@]23N1 (racemic) | Proteasome subunit beta type-8, chymotrypsin-like site (PSMB8, Homo sapiens, UniProt P28062) | enzyme activity | inhibitor | – | – | – | 6.7 µM
Cc1ncc(C(=O)N[C@@H](CC2CCC(C3CCCCC3)CC2)C(=O)N[C@@H](CC(C)C)C(=O)N[C@H](/C=C/S(C)(=O)=O)Cc2ccc(CN)cc2)s1 (some centres unmarked) | PSMB8 | enzyme activity | inhibitor | – | – | lysate | > 10 µM
Nc1nc(N)c2nc(CNc3ccc(C(=O)N4CCC(C(=O)O)CC4)cc3)cnc2n1 | TYMS | enzyme activity | inhibitor | – | – | – | 67 µM
CC(C)=CCC[C@@H](C)c1ccc(C)c(O)c1 | UDP-glucuronosyltransferase 1A1 (UGT1A1, Homo sapiens, UniProt P22309) | enzyme activity | inhibitor | – | 90 min | – | 11.3 µM
Cc1ncc(C(=O)N[C@@H](CC(C)C)C(=O)N[C@@H](CC2CCC3CCCCC3C2)C(=O)N[C@H](/C=C/S(C)(=O)=O)Cc2ccc(CN)cc2)s1 (some centres unmarked) | PSMB8 | enzyme activity | inhibitor | – | – | lysate | 3.24 µM
O=C(O)C1=CC(=C(c2ccc(O)c(C(=O)O)c2)c2ccc(O)c(C(=O)O)c2)C=CC1=O | PFKM (Oryctolagus cuniculus, UniProt P00511) | enzyme activity | inhibitor | – | – | – | 3.92 µM
CCCCCCCC(=O)N[C@H](CN1CCCC1)[C@H](O)c1ccc2c(c1)OCCO2 | Lysosomal acid glucosylceramidase (GBA1, Homo sapiens, UniProt P04062) | enzyme activity | inhibitor | – | – | – | 15 µM
Cc1ncc(C(=O)N[C@@H](CC2CCCC3CCCCC32)C(=O)N[C@@H](CC(C)C)C(=O)N[C@H](/C=C/S(C)(=O)=O)Cc2ccc(CN)cc2)s1 (some centres unmarked) | PSMB8 | enzyme activity | inhibitor | – | – | lysate | 0.555 µM
CCCN(C)Cc1cc(-c2[nH]c3cccc(F)c3c(=O)c2C)ccc1Cc1ccc(OC(F)(F)F)cc1 | DHODH | enzyme activity | inhibitor | – | – | – | > 10 µM

Compound | target | effect on | action | method | time | setting | IC50
Cc1ccc(Nc2c(-c3ccc(S(C)(=O)=O)cc3)nc3cccc(C)n23)cc1 | PTGS2 | enzyme activity | inhibitor | – | – | – | 0.12 µM
CCn1ncc2c1-c1cnc(N)c(c1)O[C@H](C)c1cc(F)ccc1-c1nn(C)nc1C2 | EPHA7 | enzyme activity | inhibitor | radiometric | – | – | 0.379 µM
COc1ccc(C[C@H](NC(=O)[C@H](C)NC(=O)CN2CCOCC2)C(=O)N[C@H](C(=O)[C@@]2(C)CO2)C2CCCCC2)cc1 | PSMB8 | enzyme activity | inhibitor | – | – | lysate | > 10 µM
N#Cc1ccc(COc2cccc(C3CCN(Cc4nc5ccc(C(=O)O)cc5n4C[C@@H]4CCO4)CC3)n2)c(F)c1 | Glucagon receptor (GCGR, Homo sapiens, UniProt P47871) | cAMP | antagonist | – | – | – | > 20 µM
O=C(N=Nc1c(O)[nH]c2ccccc12)c1cccs1 | TYMS | enzyme activity | inhibitor | radiometric | – | – | 260 µM
Cc1nc(Nc2ccc(C)c(Cl)c2)c2c(C)noc2n1 | DHODH | enzyme activity | inhibitor | absorbance | – | – | > 50 µM
Cc1cc(Nc2cc3ncccc3c(N[C@@H]3C[C@H]4CC[C@@H](C3)N4CCC#N)n2)n[nH]1 | PDGFRB | target engagement in cells | inhibitor | BRET | – | – | > 10 µM
Cn1cc(C2=C(c3coc4ccccc34)C(=O)NC2=O)c2cc(Br)ccc21 | Dual specificity tyrosine-phosphorylation-regulated kinase 1B (DYRK1B, Homo sapiens, UniProt Q9Y463) | enzyme activity | inhibitor | – | – | – | 0.59 µM
CC[C@@H]1[C@H](F)C(=O)N[C@@H]1COc1nccc2cc(C(N)=O)c(OC)cc12 | EPHA7 | enzyme activity | inhibitor | – | – | – | > 5 µM
Cc1ncc(C(=O)N[C@@H](CC(C)C)C(=O)N[C@@H](CC2CCC(C3CCCCC3)CC2)C(=O)N[C@H](/C=C/S(C)(=O)=O)Cc2ccc(CN)cc2)s1 (some centres unmarked) | PSMB8 | enzyme activity | inhibitor | – | – | lysate | > 10 µM
COc1ccc(S(=O)(=O)ON=C2C=C(C)C(=O)C(C)=C2)cc1 | CREB-binding protein (CREBBP, Homo sapiens, UniProt Q92793) | enzyme activity | inhibitor | radiometric | – | – | > 100 µM
CC(C)C[C@H](NC(=O)[C@H](Cc1ccccc1)N=[N+]=[N-])C(=O)N[C@@H](CC(C)(C)F)C(=O)N[C@H](/C=C/S(C)(=O)=O)Cc1ccc(CN)cc1 | PSMB8 | enzyme activity | inhibitor | – | – | lysate | 2.34 µM
CN1CCN(c2ccc(Nc3ncc4cc(C#N)c(=O)n(C5CCCC5)c4n3)cc2)CC1 | Dual specificity tyrosine-phosphorylation-regulated kinase 1A (DYRK1A, Homo sapiens, UniProt Q13627) | enzyme activity | inhibitor | – | – | – | 0.807 µM
Cc1ncc(C(=O)N[C@@H](CC(C)C)C(=O)N[C@@H](CC2CCCCC2)C(=O)N[C@H](/C=C/S(C)(=O)=O)Cc2ccc(CN)cc2)s1 | PSMB8 | enzyme activity | inhibitor | – | – | lysate | > 10 µM
Cc1nc(NC2CCc3cc(Br)ccc3C2)c2c(C)noc2n1 (centres unmarked) | DHODH | enzyme activity | inhibitor | absorbance | – | – | > 100 µM
CC(=O)N[C@@H](CC(=O)O)C(=O)N[C@@H](CCC(=O)O)C(=O)N[C@H](C(=O)N[C@H](C=O)CC(=O)O)C(C)C | Caspase-7 (CASP7, Homo sapiens, UniProt P55210) | enzyme activity | inhibitor | – | – | – | 0.00175 µM
